# Assay results of several laboratories.
# Protocols differ between the studies behind these lines.
# Target: Rhodopsin kinase GRK1 (GRK1, Homo sapiens, UniProt Q15835)
# One construct used (Q15835 1-563): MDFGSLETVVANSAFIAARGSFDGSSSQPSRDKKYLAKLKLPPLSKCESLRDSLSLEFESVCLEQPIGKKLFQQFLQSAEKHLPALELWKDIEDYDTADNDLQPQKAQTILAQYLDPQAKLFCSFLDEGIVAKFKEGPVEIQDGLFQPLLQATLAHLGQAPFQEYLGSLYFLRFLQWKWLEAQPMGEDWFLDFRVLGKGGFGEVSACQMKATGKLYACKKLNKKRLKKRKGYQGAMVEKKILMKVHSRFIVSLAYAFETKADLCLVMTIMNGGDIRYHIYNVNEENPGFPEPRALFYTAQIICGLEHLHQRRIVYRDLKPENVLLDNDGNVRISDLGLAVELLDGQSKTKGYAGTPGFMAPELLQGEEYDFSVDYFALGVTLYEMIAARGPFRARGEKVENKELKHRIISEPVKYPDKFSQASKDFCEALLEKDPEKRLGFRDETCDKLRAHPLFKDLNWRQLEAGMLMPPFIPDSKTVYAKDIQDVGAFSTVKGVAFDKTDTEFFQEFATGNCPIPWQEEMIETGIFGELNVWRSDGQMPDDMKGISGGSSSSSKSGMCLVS
SMILES,assay,conditions,remaining binding [%]
COCCOc1nc(-c2ccc(Cl)nc2)nc2c1CN(C(=O)c1ncn3ccccc13)CC2,"cell-free assay, competition with immobilised ligand",0.1 µM,100
FC(F)(F)Oc1cccc(-c2cnc3ccc(-c4ccncc4)nn23)c1,"cell-free assay, competition with immobilised ligand",5 µM,38
CN(C)c1nccc(-c2cnn3ncccc23)n1,binding,1 µM,79
O=C(Nc1c[nH]nc1C(=O)NC1CCNCC1)c1cc(F)cc(F)c1,"binding, competition with immobilised ligand",1 µM,83
Cn1cc(Cl)c2c(Oc3c(F)cc(Nc4cc(Cl)nc(N)n4)cc3F)ccnc21,"cell-free assay, competition with immobilised ligand",0.1 µM,92
O=C(NCCCN1CCOCC1)c1ccc(Nc2nccc(-c3cc4ccccc4s3)n2)cc1,"binding, competition with immobilised ligand",1 µM,74
CC(=O)N1CCC(c2ccc(C(=O)NC3=NCCN3)cc2C(F)(F)F)CC1,"cell-free assay, competition with immobilised ligand",1 µM,95
c1cncc(-c2cccc(Nc3nccc(NC4CCCCC4)n3)c2)c1,"binding, competition with immobilised ligand",10 µM,44
CN(C(=O)c1ccccc1)c1cc(N(C)c2ccc3c(c2)CCc2ccc(C(=O)NCCN4CCOCC4)cc2C3=O)ccc1F,"cell-free assay, competition with immobilised ligand",1 µM,93
N[C@@H]1CCN(c2nccc(-c3cnn4ncccc34)n2)C1,binding,1 µM,100
CC1=C(C#N)C(c2ccc3c(c2)c(NC(=O)c2ccccc2C)nn3C)C(C#N)=C(C)N1,"cell-free assay, competition with immobilised ligand",1 µM,88
CN(CCCC(F)(F)F)c1nccc(-c2cnn3ncccc23)n1,binding,1 µM,100
Nc1ncc2c(n1)-c1c([nH]c3ccc(C#CC4CC4)cc13)CCCC2,"binding, competition with immobilised ligand",1 µM,90
CS(=O)(=O)NCC[C@H](NC(=O)c1cncc2c1cnn2-c1ccc(F)cc1)c1ccnc(S(C)(=O)=O)c1,"cell-free assay, competition with immobilised ligand",1 µM,100
Cc1cnc(Nc2ccc(C(=O)N3CCC(N4CCCC4)CC3)cc2)nc1-c1cc2ccccc2s1,"binding, competition with immobilised ligand",1 µM,64
COc1cnc(Nc2cccc(S(N)(=O)=O)c2)nc1N1CCN(c2ccccc2)C(=O)C1,"binding, competition with immobilised ligand",1 µM,97
C[C@H]1CCN(c2nccc(-c3cnn4ncccc34)n2)C1,binding,1 µM,74
COc1cnc(Nc2cccc(S(N)(=O)=O)c2)nc1N1CCN(c2ccccc2)CC1,"binding, competition with immobilised ligand",1 µM,99
F[C@@H]1CCN(c2nccc(-c3cnn4ncccc34)n2)C1,binding,1 µM,100
